From publication PMC3968794 (Bioorganic & medicinal chemistry, 2013)
Where two headings read alike, the source gives them in different places.

How the values were obtained:
[1] = test system: tubulin; conditions: read-out: Inhibition of tubulin polymerization IC50; cell-free assay; ref [61]; cited from earlier work
[2] = test system: tubulin; assay: Inhibition of tubulin assembly; assay type: biochemical; conditions: read-out: Inhibition of tubulin polymerization IC50; cell-free assay, tubulin purified from calf brain
In short: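 Calf-brain tubulin; test compound mixtures held on ice 15 min, then GTP added from a 2.5 mM stock. Samples equilibrated at 0 °C for 8 min in the spectrophotometer, then read at 350 nm every 30 s for 3800 s. Temperature program: 0 °C for 100 s, 38 °C for 120 s, 31 °C until 2600 s, then 0 °C to the end.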

[3] = test system: SK-OV-3, NCI-H460 and DU-145 human cancer cell lines; assay: SRB cytotoxicity assay, three human cancer cell lines stated together; assay type: cell-based
In short: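 Sulforhodamine B growth-inhibition assay (NCI standard method). Cells were grown in RPMI1640 with 5% fetal bovine serum and 1% gentamicin, then plated and incubated 24 h. Serial dilutions of test compound were added, with 48 h exposure. Cells were fixed with trichloroacetic acid, stained with SRB, and read by optical density. GI50 (concentration halving net protein increase) was calculated from OD data.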

## COc1ccc(/C=C\c2cc(OC)c(OC)c(OC)c2)cc1OP(=O)(O)O [CA4P, combretastatin A-4P]
[1]
  IC50: > 40 µM

## COc1cc(C2=CCCCc3c2ccc(OC)c3OP(=O)(O)O)cc(OC)c1OC [Compound 44, Disodium 2-Methoxy-5-(3′,4′,5′-trimethoxyphenyl)-benzocyclohept-5-ene-1-phosphate]
[2]
  IC50: > 40 µM

## COc1cc(C2=CCCCc3ccccc32)cc(OC)c1OC [Compound 41, 5-(3,4,5-trimethoxyphenyl)-benzocyclohept-5-ene]
[2]
  IC50: > 40 µM

## COc1ccc(C2=CCCCc3c2ccc(OC)c3OC)cc1OC [Compound 35, 1,2-Dimethoxy-5-(3,4-dimethoxyphenyl)-benzocyclohept-5-ene]
[2]
  IC50: > 40 µM

## COc1cc(C2=CCCCc3c2cc(OC)c(OC)c3O)cc(OC)c1OC [Compound 43, 1-Hydroxy-2,3-dimethoxy-5-(3′,4′,5′-trimethoxyphenyl)-benzocyclohept-5-ene]
[2]
  IC50: > 40 µM

## COc1ccc2c(c1NC(=O)[C@@H](N)CO)CCCC=C2c1cc(OC)c(OC)c(OC)c1.Cl [Compound 48, 1-(L-ser)amido-5-(3′,4′,5′-trimethoxyphenyl)-2-methoxy-benzocyclohept-5-ene hydrochloride]
[3]; three human cancer cell lines
  Cytotoxicity (in words): inactive in terms of cytotoxicity

## COc1cc2c(c(OC)c1O)CCCC=C2c1cc(OC)c(OC)c(OC)c1 [Compound 38, 1,3-Dimethoxy-2-hydroxy-5-(3′,4′,5′-trimethoxyphenyl)-benzocyclohept-5-ene]
[2]
  IC50: > 40 µM

## COc1ccc2c(c1O)CCCC=C2c1cc(OC)c(OC)c(OC)c1 [Compound 39, 1-Hydroxy-2-methoxy-5-(3′,4′,5′-trimethoxyphenyl)-benzocyclohept-5-ene]
[3]; Homo sapiens, read-out: GI50 (cytotoxicity)
  GI50: < 0.0001 µM
